Key:
Type in all cases: functional
Cavia porcellus [1] = organism: Cavia porcellus; experiment: Tested for effect on the production of Lipoxygenase (LO) metabolite, 5-HETE in guinea pig peritoneal polymorphonuclear neutrophils at 30 uM concentration
In short: (§1)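 Guinea pig peritoneal PMNs were incubated with [14C]arachidonic acid and stimulated with calcium ionophore A23187. Compounds were tested at 30 μM in 0.1 N NaOH–Krebs Ringer bicarbonate buffer. Radiolabeled cyclooxygenase and lipoxygenase products were identified by HPLC and GC-MS, separated by TLC and quantified by automatic scanning.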

Cavia porcellus [2] = organism: Cavia porcellus; experiment: Tested for effect on the production of Lipoxygenase (LO) metabolite, 5,12-diHETE in guinea pig peritoneal polymorphonuclear neutrophils at 30 uM concentration; in short: as §1
Rattus norvegicus [3] = experiment: Antiinflammatory activity was assessed by the ability to improve the adjuvant induced arthritis in right primary lesion in rats at oral doses, 33 mg/kg (volume change in the injected paw measured from day 0 to day 8)
In short: (§2)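 Female Sprague–Dawley rats (150–170 g), six per group. Arthritis induced by subcutaneous plantar injection of 0.125 mg killed tubercle bacillus in liquid paraffin into the right hind paw. Dosing was 33 mg/kg orally, daily for 14 days, starting the day before adjuvant. Paw volumes were measured by mercury plethysmography every 2–3 days over 18 days. Primary lesion: right paw, days 0–8. Secondary lesions: right and left (uninjected) paws, days 9–18. Areas under the time-course curves were compared with controls by ANOVA.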

Rattus norvegicus [4] = organism: Rattus norvegicus; experiment: Antiinflammatory activity was assessed improvement of adjuvant induced arthritis in rats, determined by joint mobility of the paw; design: concentration or dose not given beside the values
In short: (§3)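 Adjuvant arthritis was induced in female Sprague–Dawley rats (150–170 g, groups of six) by right-hind-paw plantar injection of killed tubercle bacillus in paraffin. Treatment was 33 mg/kg orally, daily for 14 days, starting the day before adjuvant. Joint involvement was scored as the angle through which the hind paws moved easily, given as percent change versus nontreated controls.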

Cavia porcellus [5] = organism: Cavia porcellus; experiment: Tested for effect on the production of cyclooxygenase (COX) metabolite, PGF2-alpha (prostaglandin F2-alpha) of arachidonic acid in guinea pig peritoneal polymorphonuclear neutrophils at 30 uM concentration; in short: as §1
Rattus norvegicus [6] = experiment: Antiinflammatory activity was assessed by the ability to improve the adjuvant induced arthritis in left secondary lesion in rats at oral doses, 33 mg/kg (volume change in the injected paw measured from day 9 to day 18)
Cavia porcellus [7] = organism: Cavia porcellus; experiment: Tested for effect on the production of cyclooxygenase (COX) metabolite, PGE-2 (prostaglandin E2) of arachidonic acid in guinea pig peritoneal polymorphonuclear neutrophils at 30 uM concentration; in short: as §1
Cavia porcellus [8] = organism: Cavia porcellus; experiment: Tested for effect on the production of cyclooxygenase (COX) metabolite, TXB2 of arachidonic acid in guinea pig peritoneal polymorphonuclear neutrophils at 30 uM concentration; in short: as §1
Rattus norvegicus [9] = experiment: Ability to improve the adjuvant induced arthritis in right secondary lesion in rats at oral doses, 33 mg/kg; in short: as §2
Rattus norvegicus [10] = experiment: Antiinflammatory activity was assessed by the ability to improve the adjuvant induced arthritis in left secondary lesion in rats at oral doses, 33 mg/kg (volume change in the uninjected paw measured from day 9 to day 18); in short: as §2
Rattus norvegicus [11] = experiment: Antiinflammatory activity was assessed by the ability to improve the adjuvant induced arthritis rats was determined by joint mobility of the paw at oral doses, 33 mg/kg; in short: as §3
Cavia porcellus [12] = organism: Cavia porcellus; experiment: Tested for effect on the production of Lipoxygenase (LO) metabolite, 5,12-diHETE in guinea pig peritoneal polymorphonuclear neutrophils at 30 uM concentration; ND = no data; in short: as §1
Cavia porcellus [13] = organism: Cavia porcellus; experiment: Tested for effect on the production of Lipoxygenase (LOX) metabolite, 5-HETE in guinea pig peritoneal polymorphonuclear neutrophils at 30 uM concentration; in short: as §1
Rattus norvegicus [14] = organism: Rattus norvegicus; experiment: Antiinflammatory activity was assessed by the ability to improve the adjuvant induced arthritis in left secondary lesion in rats (volume change in the […] to day 18)
Rattus norvegicus [15] = organism: Rattus norvegicus; experiment: Antiinflammatory activity was assessed by the ability to improve the adjuvant induced arthritis in right secondary lesion in rats (volume change in the injected paw measured from day 9 to day 18); in short: as §2
Rattus norvegicus [16] = organism: Rattus norvegicus; experiment: Antiinflammatory activity was assessed by the ability to improve the adjuvant induced arthritis in right primary lesion in rats(volume change in the injected paw measured from day 0 to day 8); in short: as §2

Compound	Reduction (Cavia porcellus [1])	Reduction (Cavia porcellus [2])	Reduction (Rattus norvegicus [3])	Reduction (Rattus norvegicus [4])	Reduction (Cavia porcellus [5])	Reduction (Rattus norvegicus [6])	Reduction (Cavia porcellus [7])	Reduction (Cavia porcellus [8])	Reduction (Rattus norvegicus [9])	Reduction (Rattus norvegicus [10])	Reduction (Rattus norvegicus [11])	Reduction (Cavia porcellus [12])	Reduction (Cavia porcellus [13])	Reduction (Rattus norvegicus [14])	Reduction (Rattus norvegicus [15])	Reduction (Rattus norvegicus [16])
CC(C(=O)O)c1cc(C(=O)c2ccccc2)ccc1O (centres undefined)	-27%	-55%	30%	38%	52%	61%	77%	75%	37%							
O=C(O)Cc1cc(C(=O)c2cccs2)ccc1O	-72%	-62%	11%	1%	74%		74%	89%	20%	10%						
C=CCc1cc(C(=O)c2cccs2)cc2c1OC(=O)C2C (centres undefined)	14%	-24%	1%	5%	77%	17%	88%	93%	6%							
CC1C(=O)Oc2ccc(C(=O)c3ccc(F)cc3)cc21 (centres undefined)	6%	-25%	5%	-1%	47%	31%	46%	76%	10%							
CCCCC1C(=O)Oc2ccc(C(=O)c3cccs3)cc21 (centres undefined)	73%	61%	4%	-1%	62%	-55%	68%	89%	-22%							
CCC1(CC)C(=O)Oc2ccc(C(=O)c3cccs3)cc21	2%	-7%	18%	23%	48%	41%	62%	90%	17%							
O=C1Oc2ccc(C(=O)c3cccs3)cc2/C1=C/c1ccccc1	-18%	-10%	21%		60%	76%	81%	92%	48%		46%					
C=CCOc1ccc(C(=O)c2cccs2)cc1C(C)C(=O)O (centres undefined)	-25%		18%	-14%	11%	3%	6%	62%	-8%			-21%				
O=C(c1ccc2c(c1)C(C(=O)Nc1ccccc1)C(=O)O2)c1cccs1 (centres undefined)	94%	85%	8%	1%	86%	25%	93%	93%	6%							
CC1C(=O)Oc2ccc(C(=O)c3cccs3)cc21 (centres undefined)	37%	39%	31%	31%	15%	48%	61%	67%	40%							
NC1=NN(c2cccc(C(F)(F)F)c2)CC1 [BW-755C]		40%			82%		79%	90%					45%			
COc1ccc2c(c1)c(CC(=O)O)c(C)n2C(=O)c1ccc(Cl)cc1 [INDOMETHACIN]	-12%	-81%		91%	70%		84%	91%						77%	56%	37%

From ChEMBL document CHEMBL1123839, “5-Acyl-3-substituted-benzofuran-2(3H)-ones as potential antiinflammatory agents” (1987)
